Measured values as given in ChEMBL document CHEMBL1123837, “1-Amino-substituted 4-methyl-5H-pyrido[3',4':4,5]pyrrolo[3,2-c]pyridines: a new class of antineoplastic agents” (J Med Chem, 1987).
Blank lines part the entries; values can stand above or below the compound they belong to. Activity calls are given as the source filed them. No cut-off for these calls is given here.

Tests used:
Mus musculus [1] = experiment: In vivo antitumor activity was determined against P388 leukemia cells expressed as treated/control at the dose of (2.5-40)mg/kg(nontoxic at highest dose tested.); IA = Inactive; format: functional, organism-based
In short: (§1)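 Following NCI protocols, 10^6 viable P388 leukemia cells were inoculated ip on day 0 into male or female CDF1 hybrid mice, 10 per test group. Compounds in distilled water were given ip (0.1 mL/10 g body weight) at various doses on days 1–5. T/C = median survival day of treated / median survival day of negative controls × 100.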

L1210 = experiment: In vitro cytotoxicity against L1210 cells was determined after 48 hours of incubation; format: functional, Mus musculus; conditions: read-out: ID50 (the source's name)
In short: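 Exponentially growing L1210 cells were cultured in RPMI 1640 with 2 mM glutamine, penicillin/streptomycin and 10% fetal calf serum, under 5% CO2 at 37 °C. Drugs dissolved in distilled water were added to cells at 0.8 × 10^5 cells/mL for 48 h, then cells were counted. ID50 was estimated by regression of dose-response data, as the mean of two values from two independent experiments.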

Calf thymus DNA = experiment: Binding affinity for DNA by ethidium bromide displacement assay; format: nucleic-acid assay; conditions: Bos taurus
In short: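 Competitive ethidium bromide displacement with calf thymus DNA at 10 µg/mL in 20 mM Na phosphate buffer, 0.1 M NaCl, 1 mM EDTA, pH 7.4. The apparent DNA affinity constant is given in 10^6 M^-1 ± standard deviation, from 6 values across two independent experiments.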

Mus musculus [2] = experiment: In vivo antitumor activity was determined against P388 leukemia cells expressed as treated/control at the dose of (5-50)mg/kg; IA = Inactive; format: functional, organism-based; in short: as §1
Mus musculus [3] = experiment: In vivo antitumor activity was determined against P388 leukemia cells expressed as treated/control at the dose of (1.25-40)mg/kg; IA = Inactive; format: functional, organism-based; in short: as §1
Mus musculus [4] = experiment: In vivo antitumor activity was determined against P388 leukemia cells expressed as treated/control at the dose of (80)mg/kg;T = toxic at this dose; format: functional, organism-based; in short: as §1
Mus musculus [5] = experiment: In vivo antitumor activity was determined against P388 leukemia cells expressed as treated/control at the dose of 40 mg/kg; format: functional; in short: as §1
Mus musculus [6] = experiment: In vivo antitumor activity was determined against P388 leukemia cells expressed as treated/control at the dose of 80 mg/kg; format: functional; in short: as §1
Mus musculus [7] = experiment: In vivo antitumor activity was determined against P388 leukemia cells expressed as treated/control at the dose of 20 mg/kg; format: functional; in short: as §1
Mus musculus [8] = experiment: In vivo antitumor activity was determined against P388 leukemia cells expressed as treated/control at the dose of 10 mg/kg; format: functional; in short: as §1
Mus musculus [9] = experiment: In vivo antitumor activity was determined against P388 leukemia cells expressed as treated/control at the dose of (2.5-20)mg/kg(nontoxic at highest dose tested.); IA = Inactive; format: functional, organism-based; in short: as §1
Mus musculus [10] = experiment: In vivo antitumor activity was determined against P388 leukemia cells expressed as treated/control at yhe dose of 2.5-40 mg/kg; IA = Inactive; format: functional, organism-based; in short: as §1
Mus musculus [11] = experiment: In vivo antitumor activity was determined against P388 leukemia cells expressed as treated/control at the dose of (5-100)mg/kg (nontoxic at highest dose tested.); IA = Inactive; format: functional, organism-based; in short: as §1
Mus musculus [12] = experiment: In vivo antitumor activity was determined against P388 leukemia cells expressed as treated/control at the dose of 80 mg/kg;T = toxic at this dose; format: organism-based; parameters: dose 80 mg/kg; in short: as §1
Mus musculus [13] = experiment: In vivo antitumor activity was determined against P388 leukemia cells expressed as treated/control at the dose of (2.5-40)mg/kg; IA = Inactive; format: functional, organism-based; in short: as §1
Mus musculus [14] = experiment: In vivo antitumor activity was determined against P388 leukemia cells expressed as treated/control at the dose of 40 mg/kg; T = toxic at this dose; format: organism-based; parameters: dose 40 mg/kg; in short: as §1
Mus musculus [15] = experiment: In vivo antitumor activity was determined against P388 leukemia cells expressed as treated/control at the dose of (2.5-20)mg/kg; IA = Inactive; format: functional, organism-based; in short: as §1
Mus musculus [16] = experiment: In vivo antitumor activity was determined against P388 leukemia cells expressed as treated/control at the dosage of 20 mg/kg; format: functional; in short: as §1
Mus musculus [17] = experiment: In vivo antitumor activity was determined against P388 leukemia cells expressed as treated/control at the dosage of 40 mg/kg; format: functional; in short: as §1
Mus musculus [18] = experiment: In vivo antitumor activity was determined against P388 leukemia cells expressed as treated/control at the dosage of 10 mg/kg; format: functional; in short: as §1

K aff (Calf thymus DNA): 30000 M⁻¹
SMILES: Cc1cnc(NCCCN2CCOCC2)c2c3cnccc3n(C)c12
T/C (Mus musculus [1]): inactive
IC50 (L1210; Mus musculus, L1210, 48 h): 5.3 µM

K aff (Calf thymus DNA): 17000 M⁻¹
SMILES: CCN(CC)CCCNc1nccc2c1c1cnccc1n2C
T/C (Mus musculus [2]): inactive
IC50 (L1210; Mus musculus, L1210, 48 h): 1.6 µM

K aff (Calf thymus DNA): 3000 M⁻¹
SMILES: CCN(CC)CCCN(C)c1ncc(C)c2c1c1cnccc1n2C
T/C (Mus musculus [3]): inactive
IC50 (L1210; Mus musculus, L1210, 48 h): 52 µM
T/C (Mus musculus [4]): Toxic

K aff (Calf thymus DNA): 50000 M⁻¹
SMILES: CCNCCCNc1ncc(C)c2c1c1cnccc1n2C
T/C (Mus musculus [5]): 138
T/C (Mus musculus [6]): 149
IC50 (L1210; Mus musculus, L1210, 48 h): 3.8 µM
T/C (Mus musculus [7]): 145
T/C (Mus musculus [8]): 127

K aff (Calf thymus DNA): 16000 M⁻¹
SMILES: CCCN(CCC)CCCNc1ncc(C)c2c1c1cnccc1n2C
T/C (Mus musculus [9]): inactive
IC50 (L1210; Mus musculus, L1210, 48 h): 8.6 µM

K aff (Calf thymus DNA): 0.06
SMILES: Cc1cnc(NCCCN2CCCC2)c2c3cnccc3n(C)c12
T/C (Mus musculus [10]): inactive
IC50 (L1210; Mus musculus, L1210, 48 h): 1.6 µM

K aff (Calf thymus DNA): 40000 M⁻¹
SMILES: CCN(CC)CCCCNc1ncc(C)c2c1c1cnccc1n2C
T/C (Mus musculus [11]): inactive

K aff (Calf thymus DNA): 25000 M⁻¹
SMILES: CCNCCCNc1[nH]cc(C)c2nc3ccncc3c1-2
T/C (Mus musculus [12]): Toxic
T/C (Mus musculus [13]): inactive
IC50 (L1210; Mus musculus, L1210, 48 h): 17.4 µM

K aff (Calf thymus DNA): 12000 M⁻¹
SMILES: CCN(CC)CCNc1[nH]cc(C)c2nc3ccncc3c1-2
T/C (Mus musculus [14]): Toxic
IC50 (L1210; Mus musculus, L1210, 48 h): 19.5 µM
T/C (Mus musculus [15]): inactive

SMILES: CCN(CC)CCCNc1ncc(C)c2[nH]c3ccncc3c12
T/C (Mus musculus [16]): 148
T/C (Mus musculus [17]): 155
T/C (Mus musculus [18]): 135
IC50 (L1210): 0.34 µM
